Measured values collected from several papers.
Compare with care: the assays were run in different laboratories.
Observed: cell growth or viability

CN1CCN(C(=O)[C@H](CCCN[C@@H]2C[C@H]2c2ccc(F)cc2)NC(=O)c2ccc(-n3ccnn3)cc2)CC1 — EC50 (MOLM-13; resazurin; 96 h): 0.00538 µM
Cn1cc(C(c2ccc(C(=O)O)cc2)c2cn(C)c3ccccc23)c2ccccc21 — inhibition (KG-1; 20 µM; 48 h): 25%
C/C(=N\NC(=O)c1cccc(S(=O)(=O)N2CCN(C)CC2)c1)c1cc(Cl)ccc1O — EC50 (MOLM-13; resazurin; 96 h): 0.285 µM
COc1ccc(-c2ccc(-c3ccc(C(=N)N)nc3)s2)cc1Cl — GI50 (Malme-3M; SRB): 1.78 µM
CC(C)n1cc(C(c2ccc(/C=C/C(=O)O)s2)c2cn(C(C)C)c3ccccc23)c2ccccc21 — inhibition (KG-1; 5 µM; 48 h): 12%
COc1ccccc1S(=O)(=O)Nc1ccc2c(c1)CN(C)C(=O)N2 — GI50 (PL-21; ATP luminescence): 10 µM
COc1cccc(Oc2ccccc2NC(=O)CNC(=O)c2cccc3ccccc23)c1 — GI50 (Malme-3M; SRB; 48 h): 17 µM
CCn1c2ccccc2c2cc(C3CC(c4cc5cccc(OC)c5oc4=O)=NN3C(N)=O)ccc21 (centres unmarked) — IC50 (NRK-52E; MTT; 24 h): 40.3 µM
COc1cc(-c2ccc(-c3ccc(C(=N)N)nc3)s2)cc(OC)c1OC — GI50 (Malme-3M; SRB): 1.53 µM
Cn1cc(C(c2ccc(/C=C/C(=O)O)s2)c2cn(C)c3ccccc23)c2ccccc21 — inhibition (KG-1; 20 µM; 48 h): 7%
CCn1c2ccccc2c2cc(C3CC(c4cc5cccc(OC)c5oc4=O)=NN3c3cccc(Cl)c3)ccc21 (centres unmarked) — IC50 (NRK-52E; MTT; 24 h): 24.2 µM
